According to ChEMBL document CHEMBL4251593, “Nontoxic combretafuranone analogues with high in vitro antibacterial activity” (Eur J Med Chem, 2018):
Converted amounts (≈) assume the structure as drawn. The source made the active and inactive calls. The rule behind the calls is not given here.

Experiments:
TERT-RPE1 [1] = test: Cytotoxicity against human RPE1 cells assessed as reduction in cell viability after 48 hrs by ATPlite-based luminescent assay; settings: RPE-1, 48 h
Outline: (§1)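 Cells were grown […] with 10% FBS, glutamax, NEAA and pen/strep at 37 °C, 5% CO2. Media were DMEM for RPE-1, HepG2 and BJ (BJ plus 10 ng/ml bFGF), F-12K for PC3, and IMDM for K562/HL-60. Cells were seeded at 500 per well and dosed from DMSO at 12 concentrations, 40 µM to 1 nM, in triplicate. After 48 h, intracellular ATP was read by luminescence. ED50 was obtained by variable-slope nonlinear regression.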

BJ = test: Cytotoxicity against human BJ cells assessed as reduction in cell viability after 48 hrs by ATPlite-based luminescent assay; outline: as §1
K562 [2] = test: Cytotoxicity against human K562 cells assessed as reduction in cell viability after 48 hrs by ATPlite-based luminescent assay; settings: K562, 48 h; outline: as §1
HL-60 [3] = test: Cytotoxicity against human HL60 cells assessed as reduction in cell viability after 48 hrs by ATPlite-based luminescent assay; settings: HL-60, 48 h; outline: as §1
PC-3 [4] = test: Cytotoxicity against human PC3 cells assessed as reduction in cell viability after 48 hrs by ATPlite-based luminescent assay; settings: PC-3, 48 h; outline: as §1
MCF7 = test: Cytotoxicity against human MCF7 cells assessed as reduction in cell viability after 48 hrs by ATPlite-based luminescent assay; settings: MCF7, 48 h
HepG2 [5] = test: Cytotoxicity against human HepG2 cells assessed as reduction in cell viability after 48 hrs by ATPlite-based luminescent assay; settings: HepG2, 48 h; outline: as §1
TERT-RPE1 [6] = test: Induction of apoptosis in human RPE1 cells assessed as caspase 3/7 activity after 24 hrs by caspase-glo luminescent assay; assay type: cell-based; settings: RPE-1, 24 h
Outline: (§2)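 Cells were seeded at 500 per well in their growth media and exposed to 12 concentrations from 40 µM to 1 nM, delivered from DMSO, in triplicate. After 24 h, caspase-3/7 activity was read by Caspase-Glo luminescence. Data were normalized and ED50 was fitted by variable-slope nonlinear regression.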

K562 [7] = test: Induction of apoptosis in human K562 cells assessed as caspase 3/7 activity after 24 hrs by caspase-glo luminescent assay; assay type: cell-based; settings: K562, 24 h; outline: as §2
HL-60 [8] = test: Induction of apoptosis in human HL60 cells assessed as caspase 3/7 activity after 24 hrs by caspase-glo luminescent assay; assay type: cell-based; settings: HL-60, 24 h; outline: as §2
PC-3 [9] = test: Induction of apoptosis in human PC3 cells assessed as caspase 3/7 activity after 24 hrs by caspase-glo luminescent assay; assay type: cell-based; settings: PC-3, 24 h; outline: as §2
HepG2 [10] = test: Induction of apoptosis in human HepG2 cells assessed as caspase 3/7 activity after 24 hrs by caspase-glo luminescent assay; assay type: cell-based; settings: HepG2, 24 h; outline: as §2
Staphylococcus aureus [11] = test: Antibacterial activity against Staphylococcus aureus ATCC 6538 after 24 hrs by microdilution assay; assay type: functional; settings: ATCC 6538, 24 h
Staphylococcus aureus [12] = test: Antibacterial activity against methicillin-resistant Staphylococcus aureus HK5996/08 clinical isolate after 24 hrs by microdilution assay; assay type: functional; settings: HK5996/08, 24 h
[13] = test system: Staphylococcus epidermidis; test: Antibacterial activity against Staphylococcus epidermidis HK6966/08 clinical isolate after 24 hrs by microdilution assay; assay type: functional; settings: HK6966/08, 24 h
Enterococcus sp. [14] = test: Antibacterial activity against Enterococcus sp. HK14365/08 clinical isolate after 24 hrs by microdilution assay; assay type: functional; settings: HK14365/08, 24 h
Escherichia coli [15] = test: Antibacterial activity against Escherichia coli ATCC 8739 after 24 hrs by microdilution assay; assay type: functional; settings: ATCC 8739, 24 h
Outline: (§3)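 Broth microdilution in Mueller-Hinton medium buffered to pH 7.4 (±0.2), with DMSO as diluent at no more than 2% final. Compounds were tested as 2-fold serial dilutions from 2000 to 0.488 µmol/l. The inoculum was 0.5 McFarland (1.5×10^8 cfu/ml). Plates were held at 37 °C and read visually at 24 and 48 h. MIC was taken as 95% growth inhibition versus control, determined twice in duplicate.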

Klebsiella pneumoniae [16] = test: Antibacterial activity against Klebsiella pneumoniae HK11750/08 clinical isolate after 24 hrs by microdilution assay; assay type: functional; settings: HK11750/08, 24 h
Klebsiella pneumoniae [17] = test: Antibacterial activity against Klebsiella pneumoniae HK14368/08 clinical isolate after 24 hrs by microdilution assay; assay type: functional; settings: HK14368/08, 24 h
Pseudomonas aeruginosa [18] = test: Antibacterial activity against Pseudomonas aeruginosa ATCC 9027 after 24 hrs by microdilution assay; assay type: functional; settings: ATCC 9027, 24 h; outline: as §3
Staphylococcus aureus [19] = test: Antibacterial activity against Staphylococcus aureus ATCC 6538 after 48 hrs by microdilution assay; assay type: functional; settings: ATCC 6538, 48 h
Staphylococcus aureus [20] = test: Antibacterial activity against methicillin-resistant Staphylococcus aureus HK5996/08 clinical isolate after 48 hrs by microdilution assay; assay type: functional; settings: HK5996/08, 48 h
[21] = test system: Staphylococcus epidermidis; test: Antibacterial activity against Staphylococcus epidermidis HK6966/08 clinical isolate after 48 hrs by microdilution assay; assay type: functional; settings: HK6966/08, 48 h
Enterococcus sp. [22] = test: Antibacterial activity against Enterococcus sp. HK14365/08 clinical isolate after 48 hrs by microdilution assay; assay type: functional; settings: HK14365/08, 48 h
Escherichia coli [23] = test: Antibacterial activity against Escherichia coli ATCC 8739 after 48 hrs by microdilution assay; assay type: functional; settings: ATCC 8739, 48 h; outline: as §3
Klebsiella pneumoniae [24] = test: Antibacterial activity against Klebsiella pneumoniae HK11750/08 clinical isolate after 48 hrs by microdilution assay; assay type: functional; settings: HK11750/08, 48 h
Klebsiella pneumoniae [25] = test: Antibacterial activity against Klebsiella pneumoniae HK14368/08 clinical isolate after 48 hrs by microdilution assay; assay type: functional; settings: HK14368/08, 48 h
Pseudomonas aeruginosa [26] = test: Antibacterial activity against Pseudomonas aeruginosa ATCC 9027 after 48 hrs by microdilution assay; assay type: functional; settings: ATCC 9027, 48 h; outline: as §3
Candida albicans [27] = test: Antifungal activity against Candida albicans ATCC 44859 up to 1 mM after 24 to 48 hrs by microdilution assay; assay type: functional, organism-based
Outline: (§4)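 Fungal microdilution following modified CLSI M27-A3/M38-A2, in RPMI 1640 with L-glutamine and 0.165 M MOPS at pH 7.0, with DMSO no more than 2% final. Compounds were 2-fold serially diluted from 2000 to 0.488 µmol/l. The inoculum was 5×10^3 cfu/ml. Incubation was at 35 °C, read visually at 24/48 h (T. mentagrophytes at 72/120 h). MIC was IC80 for yeasts and IC50 for filamentous fungi, determined twice in duplicate.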

Candida albicans [28] = test: Antifungal activity against Candida albicans ATCC 90028 up to 1 mM after 24 to 48 hrs by microdilution assay; assay type: functional, organism-based; outline: as §4
Candida parapsilosis = test: Antifungal activity against Candida parapsilosis ATCC 22019 up to 1 mM after 24 to 48 hrs by microdilution assay; assay type: functional, organism-based; outline: as §4
Pichia kudriavzevii [29] = test: Antifungal activity against Candida krusei ATCC 6258 up to 1 mM after 24 to 48 hrs by microdilution assay; assay type: functional, organism-based; outline: as §4
Pichia kudriavzevii [30] = test: Antifungal activity against Candida krusei E28 clinical isolate up to 1 mM after 24 to 48 hrs by microdilution assay; assay type: functional, organism-based; outline: as §4
Candida tropicalis = test: Antifungal activity against Candida tropicalis 156 clinical isolate up to 1 mM after 24 to 48 hrs by microdilution assay; assay type: functional, organism-based; outline: as §4
Nakaseomyces glabratus = test: Antifungal activity against Candida glabrata 20/I clinical isolate up to 1 mM after 24 to 48 hrs by microdilution assay; assay type: functional, organism-based; outline: as §4
Clavispora lusitaniae = test: Antifungal activity against Candida lusitaniae 2446/I clinical isolate up to 1 mM after 24 to 48 hrs by microdilution assay; assay type: functional, organism-based; outline: as §4
Trichosporon asahii = test: Antifungal activity against Trichosporon asahii 1188 clinical isolate up to 1 mM after 24 to 48 hrs by microdilution assay; assay type: functional, organism-based; outline: as §4
Aspergillus fumigatus = test: Antifungal activity against Aspergillus fumigatus 231 up to 1 mM after 24 to 48 hrs by microdilution assay; assay type: functional, organism-based; outline: as §4
Lichtheimia corymbifera = test: Antifungal activity against Absidia corymbifera 272 up to 1 mM after 24 to 48 hrs by microdilution assay; assay type: functional, organism-based; outline: as §4
[31] = test system: Trichophyton mentagrophytes; test: Antifungal activity against Trichophyton mentagrophytes 445 up to 1 mM after 72 to 120 hrs by microdilution assay; assay type: functional, organism-based; outline: as §4

Row | Structure (SMILES) | IC50 (TERT-RPE1 [1]) [µM] | IC50 (BJ) [µM] | IC50 (K562 [2]) [µM] | IC50 (HL-60 [3]) [µM] | IC50 (PC-3 [4]) [µM] | IC50 (MCF7) [µM] | IC50 (HepG2 [5]) [µM] | IC50 (TERT-RPE1 [6]) [µM] | IC50 (K562 [7]) [µM] | IC50 (HL-60 [8]) [µM] | IC50 (PC-3 [9]) [µM] | IC50 (HepG2 [10]) [µM] | MIC95 (Staphylococcus aureus [11]) [µM] | MIC95 (Staphylococcus aureus [12]) [µM] | MIC95 [13] [µM] | MIC95 (Enterococcus sp. [14]) [µM] | MIC95 (Escherichia coli [15]) [µM] | MIC95 (Klebsiella pneumoniae [16]) [µM] | MIC95 (Klebsiella pneumoniae [17]) [µM] | MIC95 (Pseudomonas aeruginosa [18]) [µM] | further results
1 | O=C1OC(CO)(CO)C(c2ccc(Br)cc2)=C1c1cccc(Cl)c1Cl | > 40 | > 40 | > 40 | > 40 | > 40 | > 40 | > 40 | > 40 | > 40 | > 40 | > 40 | > 40 | 15.6 (≈ 6.94 µg/mL) | > 500 | 62.5 (≈ 27.8 µg/mL) | > 500 | > 500 | > 500 | > 500 | > 500 | MIC95 (Staphylococcus aureus [19]): 31.2 µM (≈ 13.9 µg/mL); MIC95 (Staphylococcus aureus [20]): > 500 µM; MIC95 [21]: 250 µM (≈ 111 µg/mL); MIC95 (Enterococcus sp. [22]): > 500 µM; MIC95 (Escherichia coli [23]): > 500 µM; MIC95 (Klebsiella pneumoniae [24]): > 500 µM; MIC95 (Klebsiella pneumoniae [25]): > 500 µM; MIC95 (Pseudomonas aeruginosa [26]): > 500 µM; Activity (Candida albicans [27]): inactive; Activity (Candida albicans [28]): inactive; Activity (Candida parapsilosis): inactive; Activity (Pichia kudriavzevii [29]): inactive; Activity (Pichia kudriavzevii [30]): inactive; Activity (Candida tropicalis): inactive; Activity (Nakaseomyces glabratus): inactive; Activity (Clavispora lusitaniae): inactive; Activity (Trichosporon asahii): inactive; Activity (Aspergillus fumigatus): inactive; Activity (Lichtheimia corymbifera): inactive; Activity [31]: inactive
2 | Cc1ccc(C2=C(c3ccc(Br)cc3)C(=O)OC2(CO)CO)cc1 | > 40 | > 40 | > 40 | > 40 | > 40 | > 40 | > 40 | > 40 | > 40 | > 40 | > 40 | > 40 | 0.98 (≈ 0.381 µg/mL) | 250 (≈ 97.3 µg/mL) | 62.5 (≈ 24.3 µg/mL) | 500 (≈ 195 µg/mL) | > 500 | > 500 | > 500 | > 500 | MIC95 (Staphylococcus aureus [19]): 3.9 µM (≈ 1.52 µg/mL); MIC95 (Staphylococcus aureus [20]): 500 µM (≈ 195 µg/mL); MIC95 [21]: 500 µM (≈ 195 µg/mL); MIC95 (Enterococcus sp. [22]): > 500 µM; MIC95 (Escherichia coli [23]): > 500 µM; MIC95 (Klebsiella pneumoniae [24]): > 500 µM; MIC95 (Klebsiella pneumoniae [25]): > 500 µM; MIC95 (Pseudomonas aeruginosa [26]): > 500 µM; Activity (Candida albicans [27]): inactive; Activity (Candida albicans [28]): inactive; Activity (Candida parapsilosis): inactive; Activity (Pichia kudriavzevii [29]): inactive; Activity (Pichia kudriavzevii [30]): inactive; Activity (Candida tropicalis): inactive; Activity (Nakaseomyces glabratus): inactive; Activity (Clavispora lusitaniae): inactive; Activity (Trichosporon asahii): inactive; Activity (Aspergillus fumigatus): inactive; Activity (Lichtheimia corymbifera): inactive; Activity [31]: inactive
